Counter-ions that a name gives are not always drawn.

In assay [1] the test system is K562. The assay can be described thus: Cytotoxicity against human K562 cells after 72 hrs by trypan blue exclusion method. The following applies: K562, 72 h.
In assay [2] the test system is A549. The assay can be described thus: Cytotoxicity against human A549 cells after 72 hrs by SRB assay. Type of assay: functional, cell-based. The following applies: A549, 72 h. The essentials:
(§1)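 Adherent tumour cells were seeded in 96-well plates 24 h before dosing and exposed continuously to a series of compound concentrations for 72 h. Cells were then fixed and stained with sulforhodamine B to read out cytotoxicity.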

Assay [3] relates to HT-29. The assay can be described thus: Cytotoxicity against human HT29 cells after 72 hrs by SRB assay. It is filed as functional, cell-based. The following applies: HT-29, 72 h. The essentials: as §1

On to `CC(=O)[C@]1(N)Cc2c(O)c3c(c(O)c2[C@@H](O[C@H]2C[C@H](O)[C@H](O)CO2)C1)C(=O)c1ccccc1C3=O` [AMRUBICIN HYDROCHLORIDE], for which the IC50 was found to be 1260 nM in assay [1], 820 nM in assay [2] and 4360 nM in assay [3].

Take `CC1=C[C@@H]2CC3=C([C@H](O)C[C@]4(C)[C@H]3C[C@]3(O)C=C5C=CC(=O)OC(C)(C)[C@@H]5CC[C@@H]43)[C@H](C)[C@@H]2OC1=O` [KADLONGILACTONE A]: the IC50 in assay [1] turned out to be 3440 nM; in assay [2], 1240 nM; in assay [3], 1440 nM.

As to `CO[C@@H]1C[C@]2(C)[C@@H](C[C@]3(O)C=C4C=CC(=O)OC(C)(C)[C@@H]4CC[C@@H]23)C2=C1[C@H](C)[C@@H]1OC(=O)C(C)=C[C@@H]1C2` [KADLONGILACTONE C], the IC50 came out at 3610 nM in assay [1], 1450 nM in assay [2] and 2080 nM in assay [3].

For the compound `CC1=C[C@@H]2CC3=C([C@@H](O)C[C@]4(C)[C@H]3C[C@]3(O)C=C5C=CC(=O)OC(C)(C)[C@@H]5CC[C@@H]43)[C@H](C)[C@@H]2OC1=O` [KADLONGILACTONE D], the IC50 in assay [1] stood at 1920 nM; in assay [2] it was 490 nM; in assay [3], 1640 nM.

As for `CO[C@H]1C[C@]2(C)[C@@H](C[C@]3(O)C=C4C=CC(=O)OC(C)(C)[C@@H]4CC[C@@H]23)C2=C1[C@H](C)[C@@H]1OC(=O)C(C)=C[C@@H]1C2` [KADLONGILACTONE E], the IC50 in assay [1] stood at 3350 nM; in assay [2], 880 nM; in assay [3] it was 1320 nM.

For the origin of these results see ChEMBL document CHEMBL1141336, “Isolation and structure elucidation of kadlongilactones C-F from Kadsura longipedunculata by NMR spectroscopy and DFT computational methods” (J Nat Prod, 2007).
